Experimental data collected from several papers.
Lines come from different studies, so protocols differ.
Target: Mitogen-activated protein kinase 1 (MAPK1, Homo sapiens, UniProt P28482)

O=C(NCC1CCOCC1)c1n[nH]cc1NC(=O)c1c(F)cccc1F — remaining binding (binding; competition with immobilised ligand; 1 µM): 87%
CNC(=O)Nc1ccc2c(c1)[C@@]1(CC2)OC(=O)N(CC(=O)N(Cc2ccc(F)cc2)[C@@H](C)C(F)(F)F)C1=O — remaining binding (cell-free assay; competition with immobilised ligand; 1 µM): 91%
C[C@@H]1CCN(c2nccc(-c3cnn4ncccc34)n2)C1 — remaining binding (binding; 1 µM): 88%
FC(F)(F)c1ccc2c(c1)nc(-c1cccnc1)n2C1CC1 — remaining binding (cell-free assay; competition with immobilised ligand; 1 µM): 100%
O=C(c1ccc(Nc2ncc(Cl)c(-c3ccc(Cl)s3)n2)cc1)N1CCC(N2CCCC2)CC1 — remaining binding (binding; competition with immobilised ligand; 1 µM): 100%
CN(C)c1nccc(-c2cnn3ncccc23)n1 — remaining binding (binding; 1 µM): 100%
O=C(NCCCN1CCOCC1)c1ccc(Nc2ncc(Cl)c(-c3ccc(Cl)s3)n2)cc1 — remaining binding (binding; competition with immobilised ligand; 1 µM): 100%
Nc1ncc2c(n1)-c1c([nH]c3ccc(C#CC4CC4)cc13)CCCC2 — remaining binding (binding; competition with immobilised ligand; 1 µM): 100%
CN(CCCC(F)(F)F)c1nccc(-c2cnn3ncccc23)n1 — remaining binding (binding; 1 µM): 100%
COc1cnc(Nc2cccc(S(N)(=O)=O)c2)nc1N1CCN(c2ccccc2)CC1 — remaining binding (binding; competition with immobilised ligand; 1 µM): 100%
C[C@@H](c1ccc(-n2cnc3c(N)ncnc32)cc1)N1CCc2nn(C)c(Cc3ccccc3)c2C1=O — remaining binding (binding; competition with immobilised ligand; 0.1 µM): 91%
C=CC(=O)N1CCC(C(=O)NCC(=O)N2CCN(c3nc(-c4cnc(N)nc4C(F)F)nc(N4CCOCC4)n3)CC2)CC1 — remaining binding (binding; competition with immobilised ligand; 1 µM): 98%
CN(C)c1nccc(-c2cnc3ncccn23)n1 — remaining binding (binding; 1 µM): 81%
Cc1cnc(Nc2ccc(C(=O)N3CCC(N4CCCC4)CC3)cc2)nc1-c1cc2ccccc2s1 — remaining binding (binding; competition with immobilised ligand; 1 µM): 100%
CO[C@@H](C)c1c(Nc2ccc([C@H](N(C)C(=O)C3CCS(=O)(=O)CC3)C(F)(F)F)cc2)cnc2cc(Cl)nn12 — remaining binding (cell-free assay; competition with immobilised ligand; 1 µM): 100%
CC1CCCN1c1nccc(-c2cnn3ncccc23)n1 (stereo not shown) — remaining binding (binding; 1 µM): 95%
CCCOc1ccc([C@H]2[C@H](C(=O)O)[C@@H](c3ccc4c(c3)OCO4)CN2CC(=O)Nc2c(CC)cccc2CC)cc1 — remaining binding (cell-free assay; competition with immobilised ligand; 1 µM): 100%
COc1cnc(Nc2cccc(S(N)(=O)=O)c2)nc1N1CCN(c2ccccc2)C(=O)C1 — remaining binding (binding; competition with immobilised ligand; 1 µM): 100%
CSc1cccnc1N1CCN(Cc2nc3ccccc3[nH]2)CC1 — remaining binding (cell-free assay; competition with immobilised ligand; 1 µM): 93%
N[C@H]1CCN(c2nccc(-c3cnn4ncccc34)n2)C1 — remaining binding (binding; 1 µM): 100%
C[C@H](c1cccc(C#N)c1)n1cc(Cl)cc(C(N)=O)c1=N — remaining binding (cell-free assay; competition with immobilised ligand; 1 µM): 93%
CCN1CCN(Cc2ccc(C(=O)Nc3ccc(C)c(Oc4ccc5c(c4)CC(=O)N5)c3)cc2C(F)(F)F)CC1 — remaining binding (binding; competition with immobilised ligand; 1 µM): 100%
